Sampled rows, rich in hits. Any-hit rate of the full collection: about 4%.
Mdm2-MdmX inh – disrupts the human Mdm2-MdmX interaction; actives 3% (n = 330,000); SaOS-2 split-luciferase Mdm2/MdmX complementation, luminescence; inhibition, % at 8 µM; AID 485346;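 active = inhibition of at least 50% at 8 µM in the primary screen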
ABHD5-PLIN5 inh – blocks binding of human ABHD5 to perilipin-5; Q00G26+Q8WTS1; Split G. princeps luciferase complementation, luminescence, 4 h; inhibition, % at 4 µM; actives 0.78% (n = 360,000);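 active = inhibition above the mean inhibition across every tested compound plus 3 SD, cut at about 22% in these data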;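 also: 0% = DMSO only wells and the 100% control is not disclosed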
Granule exo inh – blocks lytic granule exocytosis | TALL-104 LAMP-1 surface exposure, flow cytometry; cells stimulated with thapsigargin and PMA | inhibition, % at 10 µM | actives 0.66% (n = 360,000) | AID 651702;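 active = inhibition above about 55%, limit read from the data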
UPR XBP1 act – adaptive UPR (XBP1) activation; AID 463104; CHO-XBP1 luciferase reporter, IRE1-XBP1 UPR activation, luminescence; percent of tunicamycin response, DMSO as zero; actives 0.33% (n = 330,000); activation, % at 20 µM;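 active = versus positive control, 20 µM dose yields 30% or more activation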;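 also: 100% = tunicamycin at 10 µg/mL and 0% = DMSO only wells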
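Material: CHO-XBP1 cells stably carrying IRE1-XBP1-driven luciferase reporter | Medium: F12 with 10% serum | Compound dosing: 20 µM single concentration, DMSO 1% | Incubation: Overnight seeding at 37 °C, 6 h compound treatment at 37 °C | Detection: Steady-Glo luminescence read | Read-out basis: % activation of reporter signal versus tunicamycin and DMSO controls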
UPR CHOP act – activators of apoptotic arm of unfolded protein response (CHOP) | CHO-CHOP luciferase reporter, UPR activation, luminescence; percent of tunicamycin response over DMSO baseline | actives 0.34% (n = 330,000) | activation, % at 10 µM;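 active = at 10 µM dose, activation of 40% or more, normalized to positive control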;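 also: 100% = tunicamycin at 10 µg/mL and 0% = DMSO alone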
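System: CHO-CHOP luciferase reporter cell line | Buffer or medium: F12 medium containing 10% fetal bovine serum | Doses: One dose, 10 µM in 0.5% DMSO | Times: 6 h compound exposure at 37 °C after overnight seeding | Signal: Luciferase luminescence | Read-out: % activation vs tunicamycin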
Mdm2 MdmX conf – human Mdm2/MdmX binding inhibition, confirmed | shares compounds with Mdm2-MdmX inh | luminescent assay | inhibition, % at 8 µM | actives 55% (n = 10,000) | AID 489028; in the data active = inhibition above about 40%
Full FLuc ctr – inhibits full-length luciferase, flagging false Mdm2/MdmX hits; actives 77% (n = 6,200); SaOS-2 full-length luciferase counterscreen, luminescence; shares compounds with Mdm2-MdmX inh; inhibition, % at 8 µM;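 active = mean inhibition at 8 µM reaching about 37%, which flags the compound as non-specific, limit read from the data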;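 also: p53-null SaOS-2 cells with luciferase driven by a doxycycline-inducible promoter; compound on cells about two nights before reading with doxycycline added after day one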
* marks the source's active call; other numbers are inactive results; / = no result given.

SMILES | Mdm2-MdmX inh | ABHD5-PLIN5 inh | Granule exo inh | UPR XBP1 act | UPR CHOP act | Mdm2 MdmX conf | others
Cc1ccc(-c2cc(C(=O)N3CCN(c4ccccc4O)CC3)c3ccccc3n2)cc1 | 57* | 2 | -3 | -1 | 6 | 32
COc1ccccc1N(CC(=O)NC1CCCC1)S(=O)(=O)c1ccc(C)cc1 | 5 | -10 | 16 | 1 | 1 | /
CCc1nc2ccc(C(=O)N3CCN(S(=O)(=O)CC)CC3)cn2c1N(C=O)Cc1ccc(OC)cc1 | / | -3 | 2 | / | / | /
CCC(C)(C)C(=O)O[C@H]1C[C@@H](C)C=C2C=C[C@H](C)[C@H](CC[C@@H]3C[C@@H](O)CC(=O)O3)[C@H]21 | 55* | -1 | -2 | -9 | 0 | 22
CC(C)Oc1cccc(C(=O)N2CCCC2)c1 | -49 | -4 | 0 | -1 | -2 | /
COc1ccc(OC)c(-c2cc(-c3cccnc3)nc(N)c2C#N)c1 | 63* | 1 | 10 | 8 | 0 | 62* | Full FLuc ctr=76*
N/C(=N\OC(=O)c1ccoc1)c1ccc(Br)cc1 | -46 | -7 | 0 | -3 | 8 | /
CCCCn1c(CCC)nc([N+](=O)[O-])c1Sc1ccc(Cl)cn1 | 63* | -3 | 2 | -1 | -1 | 18
CC1=CC(=O)C(C(C)C)=C/C1=N\OC(=O)c1cccc2nc(C)oc12 | 53* | -5 | 0 | -4 | 24 | 20
Cc1sc(NC(=O)c2cccc([N+](=O)[O-])c2)c(C(N)=O)c1-c1ccc(C(C)(C)C)cc1 | -7 | 0 | -1 | -1 | 10 | /
COc1ccc(CN2C(=NC(=O)C3CC3)SC3CS(=O)(=O)CC32)cc1 (stereo not given) | 9 | 2 | -2 | 0 | 0 | /
CS(=O)(=O)c1ccc2nc(NC(=O)Cc3ccccc3)sc2c1 | -27 | -2 | 0 | 6 | 5 | /
O=C(Sc1cccc2cccnc12)c1ccc(F)cc1 | 93* | / | / | -3 | 69* | 95* | Full FLuc ctr=15
Cc1cc(C(=O)N/N=C/c2cc(Br)ccc2OC(=O)c2ccccc2)n[nH]1 | 51* | -9 | 7 | 7 | -1 | 39 | Full FLuc ctr=19
Cc1cccc(NS(=O)(=O)c2ccc(C)c(C(=O)OCC(=O)Nc3cc(C)on3)c2)c1 | 88* | 1 | 5 | -1 | 3 | 76* | Full FLuc ctr=32
N#C/C(=C(/O)COC(=O)CCC1CCCCC1)c1nc2ccccc2[nH]1 | 66* | 1 | 1 | -2 | 0 | 6
Cc1cc(C(=O)OCC(=O)NCc2ccco2)c(C)n1-c1ccc(F)cc1 | 56* | -2 | 2 | 5 | -1 | 52* | Full FLuc ctr=66*
Oc1cc(NCCc2cccnc2)cc2cccnc12 | 36 | -4 | 2 | 3 | 5 | /
CC(NC(=O)CSc1cccc(C(F)(F)F)c1)c1ccccc1 (stereo not given) | -37 | -10 | -6 | 1 | 1 | /
N=c1c(C(=O)NCCN2CCOCC2)cc2c(=O)n3ccccc3nc2n1Cc1ccc(F)cc1 | 23 | 4 | 0 | -5 | 0 | /
O=c1c2ccsc2ncn1Cc1cccc(C(F)(F)F)c1 | 0 | 6 | -2 | -1 | 2 | /
Cc1cnc(NC(=O)CCNC(=O)c2ccccc2Cl)s1 | -3 | -7 | 4 | -2 | -2 | /
COc1ccc(NC(=O)CN(C)C(=O)/C=C/c2cn(-c3ccccc3)nc2-c2ccc(C)cc2)cc1 | 20 | -2 | 36 | 0 | 1 | /
COc1ccc(C(NC(=O)C2CCCCC2)c2c(O)ccc3ccccc23)cc1 (stereo not given) | 53* | -5 | -5 | -2 | -1 | 13
COc1ccc(CCNC(=S)NCCc2c[nH]c3ccccc23)cc1 | 8 | -9 | 8 | 0 | 4 | /
SMILES | Mdm2-MdmX inh | ABHD5-PLIN5 inh | Granule exo inh | UPR XBP1 act | UPR CHOP act | Mdm2 MdmX conf | others
COc1cc(-c2noc(C)c2C#CC2(O)CCCCC2)cc(OC)c1OC | 61* | -1 | 19 | 4 | -1 | 43* | Full FLuc ctr=84*
CCOC(=O)c1cc2c(c(CCO)n1)[C@@H](CCO)N(S(=O)C(C)(C)C)C2 (stereo not given in full) | / | -1 | -1 | / | / | /
CCOC(=O)c1sc(=NC(=O)c2ccc(S(=O)(=O)N(C)c3ccccc3)cc2)n(C)c1C | 63* | 14 | -1 | 4 | 2 | 21
COc1ccc(C(CNC(=O)c2cccc(S(=O)(=O)Nc3ccccc3OC)c2)N2CCOCC2)cc1 (stereo not given) | -9 | 10 | -6 | 1 | 0 | /
CCN1CCN(S(=O)(=O)c2ccc3c4c(cccc24)C(=O)N3CC)CC1 | 30 | -9 | -5 | 0 | 1 | /
CCOc1ccc2[nH]c(=O)c(CN(Cc3cccs3)Cc3nnnn3C(C)(C)C)cc2c1 | 42 | -2 | 0 | -1 | 0 | /
CCCCN(CC)C(=O)c1cc2c(=O)[nH]c3ccc(C)cc3c2s1 | 42 | 5 | -4 | 0 | 2 | /
C=CCn1c(C)cc(C2=NNC(=NC(C)(C)C)SC2)c1C | 88* | 7 | -6 | -6 | -8 | 93* | Full FLuc ctr=80*
COc1cc(-c2ccc3sc(-c4ccsc4)c(C#CCO)c3c2)cc(OC)c1OC | 74* | -2 | -1 | 1 | 5 | 39 | Full FLuc ctr=69*
C=CCc1cccc(/C=N/NC(=O)c2ccc3nc[nH]c3c2)c1O | 67* | -4 | 0 | 1 | -1 | 52* | Full FLuc ctr=26
COc1ccc(/C(C)=N/OC/C(O)=C(\C#N)c2nc3ccccc3[nH]2)cc1 | 24 | 3 | -6 | -1 | 1 | /
Fc1ccc(-c2nc3ccc(Cl)cn3c2Cc2ccccc2)cc1 | / | -9 | -5 | / | / | /
COc1ccc(Cn2c(=S)[nH]c3cc(C(=O)NCc4cccnc4)ccc3c2=O)cc1 | 74* | -1 | 7 | -1 | 3 | -8
CC(=O)c1sc2c(c1OC(=O)c1ccc(Cl)cc1Cl)c(=O)n(-c1ccccc1)c(=S)n2-c1ccccc1 | 95* | 0 | 10 | 8 | 15 | 92* | Full FLuc ctr=12
CCCCSc1nc(C)cc(SCC(=O)N/N=C/c2cccc(OC)c2O)n1 | 72* | -5 | 5 | 3 | -2 | 80* | Full FLuc ctr=34

High-throughput results deposited in PubChem BioAssay by several laboratories.
